Experiment [1] can be described thus: Inhibition of bacterial beta-lactamase CTX-M-15 using nitrocefin as substrate incubated for 20 mins. More on the design: species or system Bacteria.
A short description of experiment [2]: Inhibition of bacterial beta-lactamase KPC-2 using nitrocefin as substrate incubated for 20 mins. Also on record: species or system Bacteria. The procedure, abridged:
(§1)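 Nitrocefin hydrolysis read by absorbance. Enzyme titrated to give about 0.2 absorbance change over the no-enzyme control. Enzyme added to nitrocefin (final 50 μg/mL) plus inhibitor, no preincubation, read after 20 min at 35 °C. IC50 is 50% reduction of hydrolysis. N = 1.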

The nature of experiment [3]: Inhibition of bacterial beta-lactamase CMY-2 using nitrocefin as substrate incubated for 20 mins. Also on record: species or system Bacteria. The procedure, abridged: as §1
Experiment [4] has as its system Escherichia coli. Briefly: Antibacterial activity against Escherichia coli ATCC SR34100 assessed as reduction in bacterial growth by measuring minimum […] concentration incubated for 16 to 24 hrs by CLSI based two-fold serial dilution method. The class given is functional. Particulars: time 16-24 hrs. The procedure, abridged:
(§2)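 MPC₁ by broth microdilution: twofold serial dilutions of inhibitor in cation-adjusted Mueller Hinton broth containing ceftibuten at 1 μg/mL. Inoculum about 5 × 10⁴ cfu/well final, set from OD625. Incubation at 35 °C for 16−20 h. […] N = 1.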

In experiment [5] the test system is Escherichia coli. Briefly: Antibacterial activity against Escherichia coli ATCC SR09613 assessed as reduction in bacterial growth by measuring minimum […] concentration incubated for 16 to 24 hrs by CLSI based two-fold serial dilution method. In kind it is functional. Particulars: time 16-24 hrs. The essentials: as §2
Experiment [6] deals with Klebsiella pneumoniae. Put plainly: Antibacterial activity against Klebsiella pneumoniae ATCC SR201218 assessed as reduction in bacterial growth by measuring minimum […] concentration incubated for 16 to 24 hrs by CLSI based two-fold serial dilution method. Particulars: time 16-24 hrs. The class given is functional. The essentials:
as §2

In experiment [7] the test system is Escherichia coli. Put plainly: Antibacterial activity against Escherichia coli ATCC SR34100 assessed as inhibition of bacterial growth incubated for 16 to 20 hrs by CLSI based two-fold serial dilution method.
Experiment [8] has as its system Escherichia coli. Briefly: Antibacterial activity against Escherichia coli ATCC SR09613 assessed as inhibition of bacterial growth incubated for 16 to 20 hrs by CLSI based two-fold serial dilution method.
Experiment [9] relates to Klebsiella pneumoniae. Put plainly: Antibacterial activity against Klebsiella pneumoniae ATCC BAA1705 assessed as inhibition of bacterial growth incubated for 16 to 20 hrs by CLSI based two-fold serial dilution method.
For experiment [10], the system named is Klebsiella pneumoniae. Put plainly: Antibacterial activity against Klebsiella pneumoniae ATCC SR201218 assessed as inhibition of bacterial growth incubated for 16 to 20 hrs by CLSI based two-fold serial dilution method.
Experiment [11] concerns Klebsiella pneumoniae. Put plainly: Antibacterial activity against Klebsiella pneumoniae ATCC BAA1705 assessed as reduction in bacterial growth by measuring minimum potentiating concentration incubated for 16 to 20 hrs by CLSI based two-fold serial dilution method. The conditions noted are these: time 16-20 hrs.

The structures appear in SMILES notation. A value given as a limit tells only on which side of the number the result lay.

Experimental findings from ChEMBL document CHEMBL5236549, “Discovery of 2-Sulfinyl-Diazabicyclooctane Derivatives, Potential Oral β-Lactamase Inhibitors for Infections Caused by Serine β-Lactamase-Producing Enterobacterales” (J Med Chem, 2021) are described below.

With `NC(=O)/C(C[S@@+]([O-])[C@@H]1CC[C@@H]2CN1C(=O)N2O[C@H](F)C(=O)[O-])=N\O.[Na+]` (stereo in doubt), the 50% inhibitory concentration (IC50) (as a rule, the concentration that gives 50% inhibition) turned out to be 70 nM in experiment [1], 132 nM in experiment [2] and 143 nM in experiment [3]. Further, the MPC in the experiment with Escherichia coli [4] is 2 µg/mL; with Escherichia coli [5], 0.25 µg/mL; with Klebsiella pneumoniae [6], 32 µg/mL; in the experiment with Klebsiella pneumoniae [11] it was 2 µg/mL. For the same compound, the minimal inhibitory concentration (MIC) in the experiment on Escherichia coli [7], in the experiment with Escherichia coli [8], in the experiment on Klebsiella pneumoniae [9] and in the experiment with Klebsiella pneumoniae [10] was more than 32 µg/mL throughout.
With `O=C([O-])[C@@H](F)ON1C(=O)N2C[C@H]1CC[C@H]2[S@+]([O-])C[C@@H](O)CO.[Na+]`, the half-maximal inhibitory concentration (IC50) in experiment [1] worked out at 10 nM; in experiment [2], 56 nM; in experiment [3], 52 nM. Moreover, the MPC in the experiment with Escherichia coli [4] turned out to be 1 µg/mL; in the experiment with Escherichia coli [5], 0.125 µg/mL; in the experiment on Klebsiella pneumoniae [6] it was 8 µg/mL; with Klebsiella pneumoniae [11], 0.25 µg/mL. Also, the minimum inhibitory concentration (MIC) in the experiment with Escherichia coli [7], with Escherichia coli [8], with Klebsiella pneumoniae [9] and in the experiment on Klebsiella pneumoniae [10] was more than 32 µg/mL throughout.
On to `Cc1nnc(C[S@@+]([O-])[C@@H]2CC[C@@H]3CN2C(=O)N3O[C@H](F)C(=O)[O-])o1.[Na+]`, for which the values for the IC50 in experiment [1], in experiment [2] and in [3] were 24 nM, 16 nM and 36 nM, respectively. The MPC in the experiment with Escherichia coli [4] was 1 µg/mL; in the experiment on Escherichia coli [5] it was 0.125 µg/mL; in the experiment on Klebsiella pneumoniae [6] it was 4 µg/mL; in the experiment on Klebsiella pneumoniae [11] it was 1 µg/mL. For the same compound, the minimum inhibitory concentration (MIC) in the experiment with Escherichia coli [7], with Escherichia coli [8], with Klebsiella pneumoniae [9] and with Klebsiella pneumoniae [10] was more than 32 µg/mL throughout.
Consider `O=C([O-])[C@@H](F)ON1C(=O)N2C[C@H]1CC[C@H]2[S@+]([O-])CCO.[Na+]`, for which the IC50 in experiment [1] came out at 16 nM; in experiment [2], 36 nM; in experiment [3], 57 nM. Besides, the MPC is 0.5 µg/mL in the experiment with Escherichia coli [4], 0.125 µg/mL in the experiment on Escherichia coli [5], 2 µg/mL in the experiment with Klebsiella pneumoniae [6] and 1 µg/mL in the experiment on Klebsiella pneumoniae [11]. The MIC in the experiment with Escherichia coli [7], with Escherichia coli [8] and in the experiment with Klebsiella pneumoniae [10] was more than 32 µg/mL throughout.
`NC(=O)C[S@@+]([O-])[C@@H]1CC[C@@H]2CN1C(=O)N2O[C@H](F)C(=O)[O-].[Na+]`: the IC50 in experiment [1] amounted to 50 nM; in [2], 35 nM; in experiment [3], 57 nM. For the same compound, the MPC with Escherichia coli [4] stood at 0.25 µg/mL; in the experiment on Escherichia coli [5], 0.125 µg/mL; with Klebsiella pneumoniae [6], 4 µg/mL; in the experiment on Klebsiella pneumoniae [11] it was 0.063 µg/mL. Besides, the MIC – broadly, the smallest concentration in the dilution series that meets the test's criterion for growth inhibition – in the experiment with Escherichia coli [7] was 32 µg/mL; with Escherichia coli [8], 32 µg/mL; with Klebsiella pneumoniae [9], 32 µg/mL; in the experiment on Klebsiella pneumoniae [10], more than 32 µg/mL.
For `N#CC[S@@+]([O-])[C@@H]1CC[C@@H]2CN1C(=O)N2O[C@H](F)C(=O)[O-].[Na+]`, the IC50 worked out at 7 nM in experiment [1], 39 nM in experiment [2] and 96 nM in experiment [3]. In addition, the MPC in the experiment with Escherichia coli [4] was 0.25 µg/mL; with Escherichia coli [5], 0.125 µg/mL; in the experiment on Klebsiella pneumoniae [6], 2 µg/mL; in the experiment on Klebsiella pneumoniae [11] it was less than 0.031 µg/mL. Further, the MIC was more than 32 µg/mL in the experiment on Escherichia coli [7], 32 µg/mL with Escherichia coli [8], more than 32 µg/mL with Klebsiella pneumoniae [9] and more than 32 µg/mL with Klebsiella pneumoniae [10].
In the case of `CC(=O)NCC[S@@+]([O-])[C@@H]1CC[C@@H]2CN1C(=O)N2O[C@H](F)C(=O)[O-].[Na+]`, the IC50 in [1] stood at 101 nM; in experiment [2], 7 nM; in [3], 101 nM. Further, the MPC in the experiment on Escherichia coli [4] came out at 0.5 µg/mL; in the experiment on Escherichia coli [5], 0.063 µg/mL; in the experiment with Klebsiella pneumoniae [6], 8 µg/mL; with Klebsiella pneumoniae [11], 0.25 µg/mL. The minimal inhibitory concentration (MIC) in the experiment with Escherichia coli [7], in the experiment on Escherichia coli [8] and in the experiment with Klebsiella pneumoniae [9] was more than 32 µg/mL in each case.
